Results: ChEMBL document CHEMBL3877298, “Discovery of benzimidazole derivatives as modulators of mitochondrial function: A potential treatment for Alzheimer's disease” (Eur J Med Chem, 2017)

Columns and labels:
[1] = target: Translocator protein (Mus musculus) (UniProt P50637); experiment: Inhibition of TSPO in mouse HT22 cells assessed as protection against amyloid beta (1 to 42)-induced mitochondrial membrane potential loss by measuring recovery of mitochondrial membrane potential at 5 uM preincubated for 10 mins followed by amyloid beta (1 to 42) addition measured every 1 hr for 3 hrs by JC1 staining based fluorescence assay relative to control; type: cell-based; design: scale not given: the % may be the effect or the level left; details: HT-22
How it was run: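 HT22 cells at 30,000 per well were loaded with 7.5 µM JC-1 in phenol red-free Opti-MEM for 1 h 15 min at 37 °C, then washed. Cells were treated with compound (5 µM) and Aβ1-42 (5 µM); vehicle wells received DMSO. Green (485/535) and red (560/595) fluorescence were read hourly for 3 h. Recovery was normalised between Aβ-damaged (0%) and normal (100%) ratio.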

[2] = target: Translocator protein (Mus musculus) (UniProt P50637); experiment: Inhibition of TSPO in mouse HT22 cells assessed as protection against amyloid beta (1 to 42)-induced mitochondrial membrane potential loss by measuring recovery of ATP production at 5 uM preincubated for 10 mins followed by amyloid beta (1 to 42) addition measured after 7 hrs by luciferase reporter gene assay relative to control; type: cell-based; design: scale not given: the % may be the effect or the level left; details: HT-22
How it was run: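 HT22 cells at 7000 per well were given compound (5 µM) for 10 min at 37 °C, then Aβ1-42 (5 µM) or DMSO vehicle, and incubated 7 h. Cells were washed, lysed in 1% Triton X-100, and protein-equalised by BCA. ATP was measured by luciferin/luciferase luminescence and normalised to vehicle.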

[3] = Cytotoxicity against mouse HT22 cells assessed as cell viability at 5 uM after 24 hrs by MTT assay relative to control; type: toxicity, HT-22; details: read-out: Activity
How it was run: (§1)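 MTT was added for 2 h, then solubilising solution (10% Triton X-100 in isopropanol with 0.1 M HCl) for 2 h more. Absorbance read at 560 nm; % inhibition normalised to vehicle, and viability taken from compound-only wells.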

[4] = target: Translocator protein (Mus musculus) (UniProt P50637); experiment: Inhibition of TSPO in mouse HT22 cells assessed as inhibition of amyloid beta (1 to 42)-induced toxicity at 5 uM after 24 hrs by MTT assay relative to control; type: cell-based; details: HT-22
How it was run: as §1, with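 “HT22 cells at 5000 per well were treated with compound (5 µM), with or without Aβ1-42 (5 µM), for 24 h at 37 °C. MTT” for “MTT”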

[5] = target: Translocator protein (Mus musculus) (UniProt P50637); experiment: Inhibition of TSPO in mouse HT22 cells assessed as inhibition of amyloid beta (1 to 42)-induced ROS generation at 5 uM after 6 hrs by DCFDA staining based fluorescence assay relative to control; type: cell-based; details: HT-22

Translocator protein (Mus musculus), sequence (P50637 whole entry, looked up): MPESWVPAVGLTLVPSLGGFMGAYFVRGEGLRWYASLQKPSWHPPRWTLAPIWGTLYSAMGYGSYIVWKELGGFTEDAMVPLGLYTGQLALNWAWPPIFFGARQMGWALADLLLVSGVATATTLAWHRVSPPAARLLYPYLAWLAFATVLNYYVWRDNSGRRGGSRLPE

SMILES | Activity [1] | also measured
CCCSCCNC(=O)c1ccc(Cn2c(SCc3ccccc3)nc3ncccc32)cc1 | 23% | –
COc1ccc(OC)c(-c2nc3ccccc3n2CC(=O)Nc2cc(C(C)C)ccc2C)c1 | 41% | –
Cc1ccc(C(C)C)cc1NC(=O)Cn1c(Cc2ccc(Cl)c(Cl)c2)nc2ccccc21 | 57% | –
Cc1ccc(C(C)C)cc1NC(=O)Cn1c(Cc2ccccc2)nc2ccccc21 | 24% | –
Cc1ccc(C(C)C)cc1NC(=O)Cn1c(-c2ccccc2)nc2ccccc21 | 63% | Activity [2]: 19%; viability at 24 h, 5 µM [3]: 67%
CC[C@@H](C(=O)Nc1ccccc1OC)n1c(SCc2ccc(C)cc2)nc2ccncc21 | 43% | –
CC(C)(C)c1cc(NC(=O)Cn2c(Cc3ccc(Cl)c(Cl)c3)nc3ccccc32)cc(C(C)(C)C)c1 | 42% | –
COc1ccc(NC(=O)Cn2c(SCc3cc(C)ccc3C)nc3ccncc32)c(OC)c1OC | 43% | –
O=C(CCn1c(-c2ccc(Cl)cc2)nc2ccccc21)Nc1ccccc1F | 65% | –
O=C(NCCN1CCOCC1)c1ccc(Cn2c(SCc3ccc(F)cc3)nc3ncccc32)cc1 | 47% | –
O=C(c1ccc(CSc2nc3ncccc3n2Cc2ccc(F)cc2)cc1)N1CCCCC1 | 37% | –
Cc1ccc(C(C)C)cc1NC(=O)Cn1c(-c2cc(Cl)ccc2Cl)nc2ccccc21 | 91% | Activity [2]: 0%; viability at 24 h, 5 µM [3]: 93%
O=C(NCCCc1ccco1)c1ccc(Cn2c(SCc3ccc(F)cc3)nc3ncccc32)cc1 | 52% | –
CCCN(CCC)C(=O)Cn1c(SCc2ccc(F)cc2)nc2ccccc21 | 57% | Activity [2]: 20%
O=C(NCCCN1CCOCC1)c1ccc(Cn2c(Cc3c(Cl)cccc3Cl)nc3ccccc32)cc1 | 76% | Activity [2]: 1%; viability at 24 h, 5 µM [3]: 98%
O=C(Cn1c(-c2ccccc2)nc2ccccc21)Nc1cc(Cl)cc(Cl)c1 | 69% | –
COc1ccc(OC)c(Cc2nc3ccccc3n2CC(=O)Nc2cc(C(C)C)ccc2C)c1 | 81% | Activity [2]: 0%; viability at 24 h, 5 µM [3]: 96%
Cc1ccc(C(C)C)cc1NC(=O)Cc1nc2ccccc2n1Cc1ccc(C(=O)NCCCN2CCCCC2)cc1 | 80% | Activity [2]: 23%; viability at 24 h, 5 µM [3]: 100%
O=C(Cn1c(-c2cc(Cl)ccc2Cl)nc2ccc(Cl)cc21)Nc1cc(Cl)cc(Cl)c1 | 18% | –
Cc1ccc(C(C)C)cc1NC(=O)Cn1c(-c2cc(Cl)ccc2Cl)nc2cc(Cl)ccc21 | 60% | Activity [2]: 3%; viability at 24 h, 5 µM [3]: 78%
O=C(NCCN1CCCCC1)c1ccc(Cn2c(SCc3ccc(F)cc3)nc3ncccc32)cc1 | 45% | –
CN1CCC(NC(=O)c2ccc(Cn3c(Cc4c(Cl)cccc4Cl)nc4ccccc43)cc2)CC1 | 81% | Activity [2]: 8%; viability at 24 h, 5 µM [3]: 94%
Cc1c(Cl)cccc1NC(=O)Cn1c(SCc2ccccc2F)nc2ccncc21 | 30% | –
Cc1cccc(C(C)(C)C)c1NC(=O)Cn1c(-c2cc(Cl)ccc2Cl)nc2ccccc21 | 41% | –
O=C(NCCCN1CCCC1)c1ccc(Cn2c(Cc3c(Cl)cccc3Cl)nc3ccccc32)cc1 | 79% | Activity [2]: 31%; viability at 24 h, 5 µM [3]: 100 to 101%; inhibition [4]: 12%; inhibition [5]: 15%
CCN(CC)CCCNC(=O)c1ccc(Cn2c(SCc3ccc(F)cc3)nc3ncccc32)cc1 | 38% | –

SMILES | Activity [1] | also measured
COc1ccc(OC)c(-c2nc3ccccc3n2CC(=O)Nc2cc(Oc3ccc(-c4ccccc4)cc3)ccc2F)c1 | 0% | –
Cc1cccc(C(C)(C)C)c1NC(=O)Cn1c(-c2ccccc2)nc2ccccc21 | 65% | Activity [2]: 55%; viability at 24 h, 5 µM [3]: 65 to 95%; inhibition [4]: 16%; inhibition [5]: 0%
Cc1ccc(Cn2c(SCc3ccc(F)cc3)nc3ncccc32)cc1 | 15% | –
CCN1CCCC1CNC(=O)c1ccc(Cn2c(SCc3ccc(F)cc3)nc3ncccc32)cc1 (stereo unspecified) | 61% | –
CC(C)(C)c1cc(NC(=O)Cn2c(-c3ccccc3)nc3ccccc32)cc(C(C)(C)C)c1 | 86% | Activity [2]: 4%; viability at 24 h, 5 µM [3]: 71%
Cc1ccc(C(C)C)c(OC[C@H](O)Cn2c(Cc3ccccc3)nc3ccccc32)c1 | 53% | –
CCN1CCCC1CNC(=O)c1ccc(Cn2c(CC(=O)Nc3cc(C(C)C)ccc3C)nc3ccccc32)cc1 (stereo unspecified) | 68% | –
Cc1cccc(C(C)(C)C)c1NC(=O)Cn1c(Cc2ccccc2)nc2ccccc21 | 38% | –
CC(C)(C)c1cc(NC(=O)Cn2c(Cc3ccccc3)nc3ccccc32)cc(C(C)(C)C)c1 | 29% | –
O=C(NCCN1CCCCC1)c1ccc(Cn2c(Cc3c(Cl)cccc3Cl)nc3ccccc32)cc1 | 89% | Activity [2]: 4%; viability at 24 h, 5 µM [3]: 87%
O=C(Cn1c(Cc2ccccc2)nc2ccccc21)Nc1cc(Oc2ccc(-c3ccccc3)cc2)ccc1F | 0% | –
Cc1ccc(C(C)C)cc1NC(=O)Cc1nc2ccccc2n1Cc1ccc(C(=O)NCCCN(C)C)cc1 | 68% | Activity [2]: 14%; viability at 24 h, 5 µM [3]: 97%
C=CCN(C(=O)Cn1c(SCc2ccc(F)cc2)nc2ccncc21)c1ccccc1 | -1% | –
COc1ccc(OC)c(Cc2nc3ccccc3n2CC(=O)Nc2cc(Cl)cc(Cl)c2)c1 | 68% | Activity [2]: 94%; viability at 24 h, 5 µM [3]: 81 to 82%; inhibition [4]: 12%; inhibition [5]: 0%
O=C(Cn1c(-c2cc(Cl)ccc2Cl)nc2cc(Cl)ccc21)Nc1cc(Cl)cc(Cl)c1 | 77% | –
CCCN(CCC)C(=O)Cn1c(SCc2cccc(Cl)c2)nc2ccncc21 | 34% | –
COc1ccc(NC(=O)Cn2c(SCc3ccc(C)cc3)nc3ccncc32)c(OC)c1OC | 27% | –
O=C(NCCCc1cccs1)c1ccc(Cn2c(SCc3ccc(F)cc3)nc3ncccc32)cc1 | 46% | –
CCC1CCCCN1C(=O)Cn1c(SCc2cccc(C(F)(F)F)c2)nc2ncccc21 (stereo unspecified) | 25% | –
O=C(Cn1c(SCc2ccc(F)cc2)nc2ncccc21)Nc1ccc2c(c1)OCO2 | -7% | –
CN1CCN(CCCNC(=O)c2ccc(Cn3c(Cc4c(Cl)cccc4Cl)nc4ccccc43)cc2)CC1 | 86% | –
COc1ccc(CC(=O)Cn2c(SCc3ccc(F)cc3)nc3ccncc32)c(OC)c1 | 34% | –
O=C(Cn1c(-c2cc(Cl)ccc2Cl)nc2ccccc21)Nc1cc(Cl)cc(Cl)c1 | 91% | Activity [2]: 0%; viability at 24 h, 5 µM [3]: 107%
CN(C)C(=O)c1ccc(Cn2c(Cc3c(Cl)cccc3Cl)nc3ccccc32)cc1 | 73% | –
CCCSCCCNC(=O)c1ccc(CSc2nc3ncccc3n2Cc2cccc(C)c2)cc1 | 58% | –
